Measurements from paper PMC8649514 (Journal of the American Heart Association: Cardiovascular …, 2021).
Bridges are numbered along the chain shown (N, C = ends). Where no end group is shown, it is not given here.

What was measured:
[1] = tested on: ventricular lysates of β2‐AR transgenic mouse hearts; assay: Quantification of peptide accumulation in mouse heart lysates; format: in vivo; conditions: sulfo‐Cy5.5 cyclic peptide iv 0.5 mg/kg, 4 h, β2‐AR Tg mice; n=4 per group
[2] = tested on: heart and organs of β2‐AR transgenic mice; assay: Cardiac tracer uptake in whole organs by ex vivo NIR fluorescence imaging; design: species or system mouse; conditions: iv 0.5 mg/kg, 4 h, whole-organ Odyssey scan; P=0.057–0.1; n=4 per group
[3] = tested on: collagen IV; assay: Coimmunostaining of collagen IV and T peptide in human cardiac tissue; conditions: ex vivo costaining, IHD patient heart section, confocal microscopy
How it was run: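 Fresh-frozen IHD and nonfibrotic donor human heart cryosections (10 or 5 µm) were PBS-washed, blocked in 10% normal goat serum for 2 h at room temperature, and incubated 72 h at 4 °C with sulfo-Cy5.5 T peptide (0.0375 µg/mL in PBS). Collagen IV was stained with primary antibody (10 µg/mL, overnight, 4 °C) and Alexa Fluor 488 anti-rabbit secondary (2 µg/mL). Nuclei were stained with Hoechst (5 µg/mL), and images were taken by confocal microscopy at ×20.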

GKWHCTTKFPHHYCLYG (disulfide 5-14 (inferred)) [cyclic peptide]
amount of peptide per gram tissue, left vs right transgenic ventricle [1]: twice | peptide accumulation in kidneys and lungs, fibrotic vs nontransgenic mice [2]: near‐significant enhancement

TLTYTWS [T peptide]
overlap with collagen IV in human cardiac tissue [3]: high degree of overlap
